According to ChEMBL document CHEMBL1143122, “Novel analogs of D-e-MAPP and B13. Part 1: synthesis and evaluation as potential anticancer agents” (Bioorg Med Chem, 2008):

Columns and labels:
OVCAR-4 = test: Antiproliferative activity against human OVCAR4 cells after 48 hrs; type: functional; conditions: OVCAR-4, 48 h
Method in brief: (§1)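 NCI 60-cell screen. Cells were grown in RPMI 1640 with 5% FBS and 2 mM L-glutamine, then plated at 5,000–40,000 cells/well according to doubling time and preincubated for 24 h at 37 °C in 5% CO2. Compounds were dissolved in DMSO at 400× the top final concentration and tested at five 10-fold dilutions from 10−4 to 10−8 M for 48 h. Growth was read spectrophotometrically; GI50 is 50% net protein reduction.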

[1] = Antiproliferative activity against human NCI-ADR-RES cells after 48 hrs; type: functional; method in brief: as §1
U-251 = test: Antiproliferative activity against human U251 cells after 48 hrs; type: functional; conditions: U-251, 48 h
Method in brief: (§2)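 NCI 60-cell-line screen. Lines grown in RPMI 1640 with 5% fetal bovine serum and 2 mM L-glutamine, plated at 5,000–40,000 cells/well according to doubling time, left 24 h at 37 °C in 5% CO2. Drug stocks in DMSO at 400-fold the top final concentration. Five 10-fold dilutions, 10−4 to 10−8 M, incubated 48 h. Growth read spectrophotometrically as net protein; GI50 taken as 50% reduction.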

OVCAR-8 = test: Antiproliferative activity against human OVCAR8 cells after 48 hrs; type: functional; conditions: OVCAR-8, 48 h; method in brief: as §1
SN12C = test: Antiproliferative activity against human SN12C cells after 48 hrs; type: functional; method in brief: as §1
A549 = test: Antiproliferative activity against human A549 cells after 48 hrs; type: functional; conditions: A549, 48 h; method in brief: as §1
CCRF-CEM = test: Antiproliferative activity against human CCRF-CEM cells after 48 hrs; type: functional; method in brief: as §1
NCI-H460 = test: Antiproliferative activity against human NCI-H460 cells after 48 hrs; type: functional; conditions: NCI-H460, 48 h; method in brief: as §1
HCC 2998 = test: Antiproliferative activity against human HCC2998 cells after 48 hrs; type: functional; conditions: HCC 2998, 48 h; method in brief: as §1
COLO 205 = test: Antiproliferative activity against human COLO205 cells after 48 hrs; type: functional; conditions: COLO 205, 48 h; method in brief: as §1
M14 = test: Antiproliferative activity against human M14 cells after 48 hrs; type: functional; conditions: M14, 48 h; method in brief: as §1
ACHN = test: Antiproliferative activity against human ACHN cells after 48 hrs; type: functional; method in brief: as §1
NCI-H23 = test: Antiproliferative activity against human NCI-H23 cells after 48 hrs; type: functional; conditions: NCI-H23, 48 h; method in brief: as §1
IGROV-1 = test: Antiproliferative activity against human IGROV1 cells after 48 hrs; type: functional; conditions: IGROV-1, 48 h; method in brief: as §1
LOX IMVI = test: Antiproliferative activity against human LOXIMVI cells after 48 hrs; type: functional; method in brief: as §1
RXF 393 = test: Antiproliferative activity against human RXF393 cells after 48 hrs; type: functional; conditions: RXF 393, 48 h; method in brief: as §1
SK-OV-3 = test: Antiproliferative activity against human SKOV3 cells after 48 hrs; type: functional; conditions: SK-OV-3, 48 h; method in brief: as §1
PC-3 = test: Antiproliferative activity against human PC3 cells after 48 hrs; type: functional; conditions: PC-3, 48 h; method in brief: as §1
NCI-H226 = test: Antiproliferative activity against human NCI-H226 cells after 48 hrs; type: functional; conditions: NCI-H226, 48 h; method in brief: as §1
[2] = Antiproliferative activity against human HL60(TB) cells after 48 hrs; type: functional, HL-60(TB); conditions: HL-60, 48 h
Method in brief: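 NCI 60-line panel screen: cells grown in RPMI 1640 with 5% fetal bovine serum and 2 mM L-glutamine, plated at 5,000–40,000 cells/well by doubling time, and preincubated 24 h at 37 °C in 5% CO2. Drugs were solubilised in DMSO at 400-fold the final maximum and tested at five 10-fold dilutions from 10−4 to 10−8 M for 48 h. Net protein was read spectrophotometrically, and the concentration giving 50% reduction was reported as log10 GI50.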

SNB-19 = test: Antiproliferative activity against human SNB19 cells after 48 hrs; type: functional; conditions: SNB-19, 48 h; method in brief: as §1
SF-268 = test: Antiproliferative activity against human SF268 cells after 48 hrs; type: functional; conditions: SF-268, 48 h; method in brief: as §1
OVCAR-5 = test: Antiproliferative activity against human OVCAR5 cells after 48 hrs; type: functional; conditions: OVCAR-5, 48 h; method in brief: as §1
UO-31 = test: Antiproliferative activity against human UO31 cells after 48 hrs; type: functional; conditions: UO-31, 48 h; method in brief: as §2
OVCAR-3 = test: Antiproliferative activity against human OVCAR-3 cells after 48 hrs; type: functional; conditions: OVCAR-3, 48 h; method in brief: as §1
MCF7 = test: Antiproliferative activity against human MCF7 cells after 48 hrs; type: functional, cell-based; conditions: MCF7, 48 h
HCT-15 = test: Antiproliferative activity against human HCT15 cells after 48 hrs; type: functional; conditions: Homo sapiens, HCT-15, 48 h; method in brief: as §1
MDA-MB-435 = test: Antiproliferative activity against human MDA-MB-435 cells after 48 hrs; type: functional; conditions: Homo sapiens, MDA-MB-435, 48 h; method in brief: as §1
HCT-116 = test: Antiproliferative activity against human HCT116 cells after 48 hrs; type: functional; conditions: HCT-116, 48 h; method in brief: as §1
SF-539 = test: Antiproliferative activity against human SF539 cells after 48 hrs; type: functional; conditions: SF-539, 48 h; method in brief: as §1
[3] = read-out: Log LC50 (the source's name) (converted)

CCCCCCCCCCCCCCN[C@H](CO)[C@H](O)c1ccc([N+](=O)[O-])cc1.Cl
GI50 (OVCAR-4): 1.91 µM | LC50 (OVCAR-4): 6.76 µM | TGI (OVCAR-4; read-out: Log TGI (converted)): 3.55 µM | GI50 [1]: 2.04 µM | LC50 [1]: 8.91 µM | TGI ([1]; read-out: Log TGI (converted)): 4.27 µM | GI50 (U-251): 1.86 µM | TGI (U-251; read-out: Log TGI (converted)): 3.47 µM | GI50 (OVCAR-8): 2.29 µM | CC50 (OVCAR-8; [3]): > 100 µM | TGI (OVCAR-8; read-out: Log TGI (converted)): 5.62 µM | GI50 (SN12C): 2.19 µM | LC50 (50% net cell kill) (SN12C): > 100 µM | TGI (SN12C; read-out: Log TGI (converted)): 4.79 µM | GI50 (A549): 3.55 µM | CC50 (A549; [3]): > 100 µM | TGI (A549; read-out: Log TGI (converted)): 19.5 µM | GI50 (CCRF-CEM): 2 µM | TGI (CCRF-CEM; read-out: Log TGI (converted)): 3.98 µM | GI50 (NCI-H460): 1.91 µM | TGI (NCI-H460; read-out: Log TGI (converted)): 3.55 µM | GI50 (HCC 2998): 2.4 µM | CC50 (HCC 2998; [3]): 29.5 µM | TGI (HCC 2998; read-out: Log TGI (converted)): 5.62 µM | GI50 (COLO 205): 1.78 µM | TGI (COLO 205; read-out: Log TGI (converted)): 3.55 µM | GI50 (M14): 2.04 µM | LC50 (M14): 6.92 µM | TGI (M14; read-out: Log TGI (converted)): 3.72 µM | GI50 (ACHN): 1.86 µM | CC50 (ACHN; [3]): 6.17 µM | TGI (ACHN; read-out: Log TGI (converted)): 3.39 µM | GI50 (NCI-H23): 14.5 µM | CC50 (NCI-H23; [3]): 83.2 µM | TGI (NCI-H23; read-out: Log TGI (converted)): 34.7 µM | GI50 (IGROV-1): 1.91 µM | TGI (IGROV-1; read-out: Log TGI (converted)): 3.63 µM | GI50 (LOX IMVI): 1.74 µM | LC50 (LOX IMVI): 6.03 µM | TGI (LOX IMVI; read-out: Log TGI (converted)): 3.24 µM | GI50 (RXF 393): 1.82 µM | CC50 (RXF 393; [3]): 8.32 µM | TGI (RXF 393; read-out: Log TGI (converted)): 3.89 µM | GI50 (SK-OV-3): 8.91 µM | CC50 (SK-OV-3; [3]): 79.4 µM | TGI (SK-OV-3; read-out: Log TGI (converted)): 27.5 µM | GI50 (PC-3): 1.74 µM | TGI (PC-3; read-out: Log TGI (converted)): 3.16 µM | GI50 (NCI-H226): 10.5 µM | CC50 (NCI-H226; [3]): 100 µM | TGI (NCI-H226; read-out: Log TGI (converted)): 34.7 µM | GI50 [2]: 2.04 µM | LC50 [2]: 15.1 µM | TGI ([2]; read-out: Log TGI (converted)): 4.79 µM | GI50 (SNB-19): 1.74 µM | TGI (SNB-19; read-out: Log TGI (converted)): 3.55 µM | GI50 (SF-268): 2.09 µM | LC50 (SF-268): > 100 µM | TGI (SF-268; read-out: Log TGI (converted)): 4.9 µM | GI50 (OVCAR-5): 3.72 µM | CC50 (OVCAR-5; [3]): 72.4 µM | TGI (OVCAR-5; read-out: Log TGI (converted)): 14.1 µM | GI50 (UO-31): 4.27 µM | LC50 (UO-31): 87.1 µM | TGI (UO-31; read-out: Log TGI (converted)): 18.6 µM | GI50 (OVCAR-3): 8.13 µM | LC50 (OVCAR-3): 100 µM | TGI (OVCAR-3; read-out: Log TGI (converted)): 30.9 µM | GI50 (MCF7): 1.91 µM | TGI (MCF7; read-out: Log TGI (converted)): 3.47 µM | GI50 (HCT-15): 1.86 µM | TGI (HCT-15; read-out: Log TGI (converted)): 3.47 µM | GI50 (MDA-MB-435): 1.91 µM | LC50 (MDA-MB-435): 5.75 µM | TGI (MDA-MB-435; read-out: Log TGI (converted)): 3.31 µM | GI50 (HCT-116): 1.95 µM | LC50 (HCT-116): 6.17 µM | TGI (HCT-116; read-out: Log TGI (converted)): 3.47 µM | GI50 (SF-539): 1.66 µM | LC50 (SF-539): 6.03 µM | TGI (SF-539; read-out: Log TGI (converted)): 3.16 µM
